In ChEMBL document CHEMBL1275350, “First in class, potent, and orally bioavailable NADPH oxidase isoform 4 (Nox4) inhibitors for the treatment of idiopathic pulmonary fibrosis” (J Med Chem, 2010):

Tests used:
[1] = target: NADPH oxidase 2 (Homo sapiens, UniProt P04839); assay: Inhibition of human NOX2 overexpressed in […] cell membrane assessed as ROS production by cell free assay in presence of NADPH
Outline: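 Nox2 source: membranes from human polymorphonuclear cells, sonicated and collected at the 17/40% sucrose interface. ROS read by Amplex Red/HRP in PBS after NADPH addition, with compound at 1 nM–100 μM for 20 min at 37 °C. Background taken without membranes or agonist. Ki via Cheng-Prusoff, mean of ≥3 experiments in triplicate.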

[2] = target: T1, NADPH oxidase 4 (Homo sapiens, UniProt Q9NPH5); assay: Inhibition of human NOX4 overexpressed in T-REx-293 cell membrane assessed as ROS production by cell free assay in presence of NADPH; settings: in the assay text read “T-REx-293 cell membrane” for “human PMN cell membrane”
T1 sequence (Q9NPH5 whole entry): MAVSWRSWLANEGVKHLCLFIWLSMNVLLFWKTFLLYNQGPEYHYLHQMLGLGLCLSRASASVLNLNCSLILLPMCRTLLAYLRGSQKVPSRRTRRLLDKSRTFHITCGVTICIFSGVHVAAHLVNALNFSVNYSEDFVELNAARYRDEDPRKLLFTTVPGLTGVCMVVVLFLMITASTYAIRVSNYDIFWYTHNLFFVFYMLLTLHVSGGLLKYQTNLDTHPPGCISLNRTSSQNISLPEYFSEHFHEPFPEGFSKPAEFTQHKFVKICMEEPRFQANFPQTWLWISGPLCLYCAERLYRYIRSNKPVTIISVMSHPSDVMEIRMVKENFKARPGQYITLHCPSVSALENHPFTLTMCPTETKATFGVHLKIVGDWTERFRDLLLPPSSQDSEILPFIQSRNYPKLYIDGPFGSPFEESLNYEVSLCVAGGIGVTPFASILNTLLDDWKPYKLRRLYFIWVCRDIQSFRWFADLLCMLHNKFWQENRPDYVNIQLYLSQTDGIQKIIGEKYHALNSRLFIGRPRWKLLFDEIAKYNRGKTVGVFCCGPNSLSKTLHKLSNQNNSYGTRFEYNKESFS
Outline: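 hNOX4 T-REx-293 cells induced with tetracycline (1 μg/mL, 24 h), sonicated in sucrose/NaCl/EGTA PBS buffer pH 7.4, membranes taken from a sucrose gradient. NADPH-triggered ROS measured by Amplex Red/HRP in PBS, with compound at 1 nM–100 μM, 20 min at 37 °C. Ki by Cheng-Prusoff from ≥3 triplicate experiments.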

[3] = Inhibition of sodium channel at 10 uM
[4] = Clearance in Sprague-Dawley rat at 5 mg/kg, iv; type: ADME, organism-based; design: dose 5 mg/kg, route intravenous; settings: in vivo
Outline: (§1)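 Parallel design with six male rats: three given 5 mg/kg iv in EDPW (10% EtOH, 10% DMA, 30% PG, 50% water), three given 10 mg/kg orally in aqueous 0.5% CMC with 0.25% Tween 20. Carotid cannula blood sampled up to 24 h. Plasma levels by LC/MS/MS (LLOQ 1.00 ng/mL). Noncompartmental analysis.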

[5] = target: NADPH oxidase 1 (Homo sapiens, UniProt Q9Y5S8); assay: Inhibition of human NOX1 overexpressed in […] cell membrane assessed as ROS production by cell free assay in presence of NADPH; settings: in the assay text read “T-REx-CHO cell membrane” for “human PMN cell membrane”
Outline: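 Membranes from T-REx-CHO cells stably co-transfected with human NOX1, p22, NOXA1 and NOXO1, induced with tetracycline (1 μg/mL, 24 h), prepared on a 17/40% sucrose gradient. Incubated in PBS with Amplex Red, HRP and cofactors, then NADPH added. Compound at 1 nM–100 μM, 20 min at 37 °C. Ki by Cheng-Prusoff, at least three experiments in triplicate.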

[6] = target: Polyunsaturated fatty acid lipoxygenase ALOX15 (Homo sapiens) (UniProt P16050); assay: Inhibition of 15-lipoxygenase at 10 uM
[7] = target: Nitric oxide synthase, inducible (Homo sapiens) (UniProt P35228); assay: Inhibition of iNOS at 10 uM
[8] = target: Myeloperoxidase (Homo sapiens) (UniProt P05164); assay: Inhibition of human myeloperoxidase at 10 uM
[9] = target: Polyunsaturated fatty acid lipoxygenase ALOX12 (Homo sapiens) (UniProt P18054); assay: Inhibition of human 12-lipoxygenase at 10 uM
[10] = target: Phosphatidylinositol 4,5-bisphosphate 3-kinase catalytic subunit delta isoform (Homo sapiens) (UniProt O00329); assay: Inhibition of PI3Kdelta at 10; settings: concentration not given here
[11] = target: Mitogen-activated protein kinase kinase kinase 5 (Homo sapiens) (UniProt Q99683); assay: Inhibition of human ASK1 at 10 uM
[12] = Cmax in Sprague-Dawley rat at 5 mg/kg, iv; type: ADME, organism-based; design: dose 5 mg/kg, route intravenous; settings: in vivo; outline: as §1
[13] = target: Cytochrome P450 3A4 (Homo sapiens, UniProt P08684); assay: Inhibition of human CYP3A4; type: ADME
Outline: (§2)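 Recombinant human CYP isoforms with isoform-specific probe substrates and NADPH. Compound at 0.1–25 μM, final DMSO 0.3%. Metabolites measured by mass spectrometry, except CYP1A2, which used a fluorescent metabolite. IC50 derived from the decrease in metabolite formation compared with vehicle control.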

[14] = AUC (infinity) in Sprague-Dawley rat at 5 mg/kg, iv; type: ADME, organism-based; design: time infinity, dose 5 mg/kg, route intravenous; settings: plasma; outline: as §1
[15] = Cmax in Sprague-Dawley rat at 10 mg/kg, po; type: ADME, organism-based; design: dose 10 mg/kg, route oral; settings: in vivo; outline: as §1
[16] = AUC (infinity) in Sprague-Dawley rat at 10 mg/kg, po; type: ADME, organism-based; design: time infinity, dose 10 mg/kg, route oral; settings: plasma; outline: as §1
[17] = target: Phosphatidylinositol 4,5-bisphosphate 3-kinase catalytic subunit beta isoform (Homo sapiens) (UniProt P42338); assay: Inhibition of PI3Kbeta at 10; settings: concentration not given here
[18] = target: Cytochrome P450 2D6 (Homo sapiens, UniProt P10635); assay: Inhibition of human CYP2D6; type: ADME; outline: as §2
[19] = target: Endothelin-1 receptor (Homo sapiens) (UniProt P25101); assay: Inhibition of human ET-A receptor at 10 uM
Sequence of Endothelin-1 receptor (Homo sapiens) (P25101 whole entry): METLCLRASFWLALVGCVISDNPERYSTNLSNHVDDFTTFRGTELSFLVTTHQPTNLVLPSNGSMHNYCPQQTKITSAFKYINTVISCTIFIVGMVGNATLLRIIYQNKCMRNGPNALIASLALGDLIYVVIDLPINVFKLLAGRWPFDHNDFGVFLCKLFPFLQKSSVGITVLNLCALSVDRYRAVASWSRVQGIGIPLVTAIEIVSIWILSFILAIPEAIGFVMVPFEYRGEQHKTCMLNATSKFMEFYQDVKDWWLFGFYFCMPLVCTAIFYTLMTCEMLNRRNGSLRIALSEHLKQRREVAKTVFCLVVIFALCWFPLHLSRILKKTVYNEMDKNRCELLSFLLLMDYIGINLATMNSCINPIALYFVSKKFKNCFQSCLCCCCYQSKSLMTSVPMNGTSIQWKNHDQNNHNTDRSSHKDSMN

Sequence of Polyunsaturated fatty acid lipoxygenase ALOX15 (Homo sapiens) (P16050 whole entry): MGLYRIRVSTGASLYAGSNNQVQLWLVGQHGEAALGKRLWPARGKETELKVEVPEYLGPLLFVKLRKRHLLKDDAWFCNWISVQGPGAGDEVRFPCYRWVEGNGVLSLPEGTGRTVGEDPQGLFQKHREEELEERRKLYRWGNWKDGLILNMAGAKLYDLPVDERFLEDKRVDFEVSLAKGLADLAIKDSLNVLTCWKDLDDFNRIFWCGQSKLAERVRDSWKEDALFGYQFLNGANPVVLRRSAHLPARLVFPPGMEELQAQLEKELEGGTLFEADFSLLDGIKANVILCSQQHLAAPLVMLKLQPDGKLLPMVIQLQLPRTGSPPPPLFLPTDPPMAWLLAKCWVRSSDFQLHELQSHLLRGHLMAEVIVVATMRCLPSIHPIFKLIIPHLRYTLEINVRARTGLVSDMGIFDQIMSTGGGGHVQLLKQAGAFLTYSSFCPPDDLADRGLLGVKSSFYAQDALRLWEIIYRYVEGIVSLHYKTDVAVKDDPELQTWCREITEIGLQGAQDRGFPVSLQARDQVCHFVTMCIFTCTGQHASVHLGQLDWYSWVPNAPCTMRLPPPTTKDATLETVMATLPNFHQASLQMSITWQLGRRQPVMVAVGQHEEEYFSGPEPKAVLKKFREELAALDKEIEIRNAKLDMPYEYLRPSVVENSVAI
Sequence of Phosphatidylinositol 4,5-bisphosphate 3-kinase catalytic subunit delta isoform (Homo sapiens) (O00329 whole entry, canonical isoform): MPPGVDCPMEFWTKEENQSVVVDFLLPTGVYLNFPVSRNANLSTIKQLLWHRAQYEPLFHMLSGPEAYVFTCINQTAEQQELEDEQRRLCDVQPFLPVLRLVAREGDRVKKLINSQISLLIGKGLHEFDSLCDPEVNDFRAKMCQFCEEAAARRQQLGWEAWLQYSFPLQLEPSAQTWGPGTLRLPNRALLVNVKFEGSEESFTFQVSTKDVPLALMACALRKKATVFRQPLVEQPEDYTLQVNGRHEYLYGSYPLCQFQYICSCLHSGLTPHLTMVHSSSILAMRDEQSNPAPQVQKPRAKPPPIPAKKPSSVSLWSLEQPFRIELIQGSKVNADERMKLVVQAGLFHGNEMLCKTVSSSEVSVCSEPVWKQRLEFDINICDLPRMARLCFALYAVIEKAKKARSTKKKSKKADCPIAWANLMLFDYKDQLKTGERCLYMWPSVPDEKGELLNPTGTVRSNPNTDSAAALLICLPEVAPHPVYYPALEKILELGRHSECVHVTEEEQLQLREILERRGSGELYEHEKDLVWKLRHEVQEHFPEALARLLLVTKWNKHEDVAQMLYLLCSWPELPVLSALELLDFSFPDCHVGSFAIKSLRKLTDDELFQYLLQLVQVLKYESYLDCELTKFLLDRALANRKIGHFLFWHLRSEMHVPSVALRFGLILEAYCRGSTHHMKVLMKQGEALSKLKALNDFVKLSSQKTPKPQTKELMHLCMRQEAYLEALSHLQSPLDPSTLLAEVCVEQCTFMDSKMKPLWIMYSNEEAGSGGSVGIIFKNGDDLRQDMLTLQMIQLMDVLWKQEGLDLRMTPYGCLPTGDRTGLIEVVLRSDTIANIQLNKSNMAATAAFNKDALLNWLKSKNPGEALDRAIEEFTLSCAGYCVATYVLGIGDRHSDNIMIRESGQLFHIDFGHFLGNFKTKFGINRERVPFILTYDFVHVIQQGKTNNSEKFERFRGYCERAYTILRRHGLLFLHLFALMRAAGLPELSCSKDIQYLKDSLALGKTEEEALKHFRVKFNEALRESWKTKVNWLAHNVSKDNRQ
Sequence of NADPH oxidase 2 (P04839 whole entry): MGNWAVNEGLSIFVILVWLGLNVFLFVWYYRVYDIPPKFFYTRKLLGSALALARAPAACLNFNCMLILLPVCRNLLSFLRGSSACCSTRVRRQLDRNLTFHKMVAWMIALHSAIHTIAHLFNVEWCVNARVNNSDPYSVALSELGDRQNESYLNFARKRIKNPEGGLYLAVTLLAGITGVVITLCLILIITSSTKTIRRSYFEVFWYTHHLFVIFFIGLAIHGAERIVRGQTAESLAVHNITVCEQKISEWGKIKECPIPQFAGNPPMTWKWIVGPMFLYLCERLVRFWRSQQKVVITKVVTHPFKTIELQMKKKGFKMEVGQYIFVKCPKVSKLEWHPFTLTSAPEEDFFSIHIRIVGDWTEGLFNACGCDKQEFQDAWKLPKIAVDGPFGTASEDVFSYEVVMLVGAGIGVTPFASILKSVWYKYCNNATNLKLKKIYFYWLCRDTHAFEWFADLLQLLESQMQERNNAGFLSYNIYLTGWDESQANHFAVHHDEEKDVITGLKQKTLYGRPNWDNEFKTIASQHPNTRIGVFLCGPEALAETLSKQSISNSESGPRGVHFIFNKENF
Sequence of Cytochrome P450 2D6 (P10635 whole entry): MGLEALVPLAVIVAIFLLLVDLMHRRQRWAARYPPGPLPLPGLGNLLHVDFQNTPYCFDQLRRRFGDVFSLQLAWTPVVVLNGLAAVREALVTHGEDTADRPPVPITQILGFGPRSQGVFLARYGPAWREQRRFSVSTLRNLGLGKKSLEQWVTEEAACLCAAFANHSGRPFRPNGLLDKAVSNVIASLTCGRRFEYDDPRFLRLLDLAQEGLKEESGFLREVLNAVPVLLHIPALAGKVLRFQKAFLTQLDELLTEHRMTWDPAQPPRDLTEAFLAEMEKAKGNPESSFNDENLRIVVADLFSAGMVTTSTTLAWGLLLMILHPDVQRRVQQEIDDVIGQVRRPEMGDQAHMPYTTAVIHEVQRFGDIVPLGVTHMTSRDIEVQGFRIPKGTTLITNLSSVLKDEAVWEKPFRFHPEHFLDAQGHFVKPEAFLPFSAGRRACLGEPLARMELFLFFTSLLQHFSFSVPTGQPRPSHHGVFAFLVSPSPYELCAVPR
Sequence of Phosphatidylinositol 4,5-bisphosphate 3-kinase catalytic subunit beta isoform (Homo sapiens) (P42338 whole entry, looked up, canonical isoform): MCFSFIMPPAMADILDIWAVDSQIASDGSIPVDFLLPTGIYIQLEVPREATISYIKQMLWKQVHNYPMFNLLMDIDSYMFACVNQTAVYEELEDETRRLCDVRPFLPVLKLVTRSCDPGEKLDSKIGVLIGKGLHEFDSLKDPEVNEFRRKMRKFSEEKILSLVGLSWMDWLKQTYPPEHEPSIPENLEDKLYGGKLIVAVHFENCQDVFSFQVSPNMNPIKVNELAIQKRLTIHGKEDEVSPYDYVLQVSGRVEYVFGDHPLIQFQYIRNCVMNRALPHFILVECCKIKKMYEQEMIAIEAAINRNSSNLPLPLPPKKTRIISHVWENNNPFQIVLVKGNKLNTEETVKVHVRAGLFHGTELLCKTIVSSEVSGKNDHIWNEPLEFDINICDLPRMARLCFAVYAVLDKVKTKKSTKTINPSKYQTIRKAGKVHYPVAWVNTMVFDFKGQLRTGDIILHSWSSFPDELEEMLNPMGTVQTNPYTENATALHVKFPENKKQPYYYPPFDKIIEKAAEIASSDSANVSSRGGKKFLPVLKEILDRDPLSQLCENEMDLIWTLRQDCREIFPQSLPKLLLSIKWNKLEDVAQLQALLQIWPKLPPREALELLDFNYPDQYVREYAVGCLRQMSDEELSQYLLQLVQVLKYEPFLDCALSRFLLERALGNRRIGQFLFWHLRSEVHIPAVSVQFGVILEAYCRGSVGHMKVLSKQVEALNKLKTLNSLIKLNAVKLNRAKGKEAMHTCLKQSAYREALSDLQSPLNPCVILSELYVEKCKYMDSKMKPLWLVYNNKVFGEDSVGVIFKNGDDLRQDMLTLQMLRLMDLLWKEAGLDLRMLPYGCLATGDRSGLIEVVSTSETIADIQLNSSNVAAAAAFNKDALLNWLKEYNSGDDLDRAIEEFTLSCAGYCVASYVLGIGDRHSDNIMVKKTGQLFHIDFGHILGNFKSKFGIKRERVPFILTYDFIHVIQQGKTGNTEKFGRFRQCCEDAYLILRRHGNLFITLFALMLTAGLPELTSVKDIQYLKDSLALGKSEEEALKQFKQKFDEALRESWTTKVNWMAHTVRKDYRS
Sequence of Cytochrome P450 3A4 (P08684 whole entry, canonical isoform): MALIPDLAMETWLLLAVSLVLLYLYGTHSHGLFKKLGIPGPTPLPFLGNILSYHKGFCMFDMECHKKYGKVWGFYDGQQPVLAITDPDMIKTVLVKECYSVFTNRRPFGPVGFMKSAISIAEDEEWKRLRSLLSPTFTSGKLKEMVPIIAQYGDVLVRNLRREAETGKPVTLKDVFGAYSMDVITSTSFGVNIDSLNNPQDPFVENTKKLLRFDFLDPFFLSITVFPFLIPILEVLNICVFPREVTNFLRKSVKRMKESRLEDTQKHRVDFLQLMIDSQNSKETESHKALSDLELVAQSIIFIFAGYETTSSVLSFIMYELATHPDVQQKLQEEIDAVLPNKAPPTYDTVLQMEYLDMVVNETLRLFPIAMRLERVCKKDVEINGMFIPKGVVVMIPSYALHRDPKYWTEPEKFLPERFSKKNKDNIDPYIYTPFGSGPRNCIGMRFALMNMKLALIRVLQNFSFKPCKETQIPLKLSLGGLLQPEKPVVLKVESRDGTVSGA

Ki [1]: 1530 nM
Ki [2]: 165 nM
inhibition [3]: 4%
clearance [4]: 7.83 mL/min/kg
Ki [5]: 160 nM
inhibition [6]: 0%
inhibition [7]: 0%
inhibition [8]: 0%
inhibition [9]: 2%
inhibition [10]: 0%
inhibition [11]: 0%
Cmax [12]: 12100 ng/mL
IC50 [13]: 20900 nM
AUC(0-inf) [14]: 11000 ng·h/mL
Cmax [15]: 3150 ng/mL
AUC(0-inf) [16]: 10900 ng·h/mL
inhibition [17]: 0%
IC50 [18]: > 25000 nM
inhibition [19]: 0%
Compound: Cc1c2c(=O)n(-c3ccccc3Cl)[nH]c2cc(=O)n1Cc1ccccn1
